Tests used:
Type in all cases: functional
Rattus norvegicus [1] = experiment: Percent increase in nonesterified fatty acids in obese Zucker rats after 2 weeks of treatment at a dose of 100 mg/kg/day
Method in brief: (§1)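 Female Zucker fatty rats [Crl:(Zuc)-faBR], 10–12 weeks, 400–500 g, acclimated 7 days on chow. Compound or vehicle (20% EtOH/80% PEG-200) given by daily oral gavage for 2 weeks, 0–100 mg/kg/day. After a 6 h fast, blood was taken before dosing, at 1 wk and at 2 wk. Serum lipids, NEFA and insulin (ELISA) were measured; glucose by glucometer. HDL/non-HDL-C came from Superose 6 gel-filtration profiles. Values are % change from pretreatment, mean ± SEM.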

Rattus norvegicus [2] = experiment: Percent increase in triglycerides in obese Zucker rats after 2 weeks of treatment at a dose of 0 mg/kg/day; method in brief: as §1
Rattus norvegicus [3] = experiment: Percent increase in nonesterified fatty acids in obese Zucker rats after 2 weeks of treatment at a dose of 3 mg/kg/day; method in brief: as §1
Rattus norvegicus [4] = experiment: Amount of non-HDL-cholesterol in obese Zucker rats after 2 weeks of treatment at a dose of 10 mg/kg/day
Method in brief: (§2)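 Female Zucker fatty rats [Crl:(Zuc)-faBR], 10–12 weeks old (400–500 g), dosed once daily by oral gavage in 20% EtOH/80% PEG-200 (dose volume 0.25% of body weight). Rats were fasted 6 h and bled before dosing and at day 7 (orbital plexus), and at day 14 (cardiac puncture). Serum cholesterol fractions came from Superose 6 gel-filtration lipoprotein profiles (% peak area × serum total cholesterol). Values are mean ± SEM.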

Rattus norvegicus [5] = experiment: Percent decrease in HDL-cholesterol in obese Zucker rats after 2 weeks of treatment at a dose of 0 mg/kg/day; design: scale not given: the % may be the effect or the level left; method in brief: as §1
Rattus norvegicus [6] = experiment: Percent decrease in nonesterified fatty acids in obese Zucker rats after 1 week of treatment at a dose of 10 mg/kg/day; design: scale not given: the % may be the effect or the level left; method in brief: as §1
Rattus norvegicus [7] = experiment: Percent decrease in triglycerides in obese Zucker rats after 1 week of treatment at a dose of 10 mg/kg/day; design: scale not given: the % may be the effect or the level left; method in brief: as §1
Rattus norvegicus [8] = experiment: Amount of non-HDL-cholesterol in obese Zucker rats at pre-treatment at a dose of 10 mg/kg/day
Method in brief: (§3)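 Female obese Zucker fatty rats [Crl:(Zuc)-faBR], 10–12 weeks old (400–500 g), on chow. Compound in 20% EtOH/80% PEG-200 (v/v) given by daily oral gavage. After a 6-h fast, serum was taken before dosing and at 7 days (orbital plexus), and at 14 days (cardiac puncture). Lipoprotein cholesterol came from Superose 6HR gel-filtration profiles × serum total cholesterol. Mean ± SEM.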

Rattus norvegicus [9] = experiment: Percent decrease in HDL-cholesterol in obese Zucker rats after 1 week of treatment at a dose of 3 mg/kg/day; design: scale not given: the % may be the effect or the level left; method in brief: as §1
Rattus norvegicus [10] = experiment: Percent decrease in nonesterified fatty acids in obese Zucker rats after 1 week of treatment at a dose of 30 mg/kg/day; design: scale not given: the % may be the effect or the level left; method in brief: as §1
Rattus norvegicus [11] = experiment: Percent increase in non-HDL-cholesterol in obese Zucker rats after 2 weeks of treatment at a dose of 30 mg/kg/day; method in brief: as §1
Rattus norvegicus [12] = experiment: Percent increase in HDL-cholesterol in obese Zucker rats after 1 week of treatment at a dose of 10 mg/kg/day; method in brief: as §1
Rattus norvegicus [13] = experiment: Amount of non-HDL-cholesterol in obese Zucker rats after 2 weeks of treatment at a dose of 3 mg/kg/day; method in brief: as §3
Rattus norvegicus [14] = experiment: Percent increase in nonesterified fatty acids in obese Zucker rats after 2 weeks of treatment at a dose of 0 mg/kg/day; method in brief: as §1
Rattus norvegicus [15] = experiment: Amount of nonesterified fatty acids in obese Zucker rats after 1 week of treatment at a dose of 10 mg/kg/day
Method in brief: (§4)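 Female Zucker fatty rats [Crl:(Zuc)-faBR], 10–12 weeks old (400–500 g), dosed once daily by oral gavage in 20% EtOH/80% PEG-200 for up to 14 days. After a 6-h fast, serum was taken pre-dose, at day 7 (orbital venous plexus, O2/CO2 anaesthesia) and at day 14 (cardiac puncture), stored at −80 °C, and assayed on a Hitachi 912 automatic analyzer. Mean ± SEM.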

Rattus norvegicus [16] = experiment: Percentage change of HDL cholesterol levels in obese female Zucker rats after 2 weeks of pre-treatment at a dose of 100 mg/kg/day
Method in brief: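 Obese female Zucker fatty rats were gavaged once daily with 30 or 100 mg/kg/day in 20% EtOH/80% PEG-200 for 2 weeks. Sera were collected after a 6 h fast, before dosing, at 1 week (orbital plexus) and at 2 weeks (cardiac puncture). HDL-C was total cholesterol multiplied by HDL area fraction from gel-filtration lipoprotein profiles. Reported as % change from pretreatment ± SEM.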

Rattus norvegicus [17] = experiment: Percent increase in HDL-cholesterol in obese Zucker rats after 2 weeks of treatment at a dose of 100 mg/kg/day; method in brief: as §1
Rattus norvegicus [18] = experiment: Percent decrease in non-HDL-cholesterol in obese Zucker rats after 1 week of treatment at a dose of 100 mg/kg/day; design: scale not given: the % may be the effect or the level left; method in brief: as §1
Rattus norvegicus [19] = experiment: Percent decrease in triglycerides in obese Zucker rats after 1 week of treatment at a dose of 100 mg/kg/day; design: scale not given: the % may be the effect or the level left; method in brief: as §1
Rattus norvegicus [20] = experiment: Amount of HDL-cholesterol in obese Zucker rats at pre-treatment at a dose of 0 mg/kg/day; method in brief: as §2
Rattus norvegicus [21] = experiment: Amount of glucose in obese Zucker rats at pre-treatment at a dose of 30 mg/kg/day
Method in brief: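 Female Zucker fatty rats [Crl:(Zuc)-faBR], 10–12 weeks old (400–500 g), gavaged daily with vehicle (20% EtOH/80% PEG-200, 0.25% of body weight) or compound. After a 6-h fast, blood glucose was read by glucometer from tail-prick blood of unanesthetized rats before dosing and after 1 and 2 weeks. Values are mean ± SEM.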

Rattus norvegicus [22] = experiment: Percent decrease in insulin in obese Zucker rats after 1 week of treatment at a dose of 10 mg/kg/day; design: scale not given: the % may be the effect or the level left; method in brief: as §1
Rattus norvegicus [23] = experiment: Amount of nonesterified fatty acids in obese Zucker rats after 2 weeks of treatment at a dose of 30 mg/kg/day; method in brief: as §4
Rattus norvegicus [24] = experiment: Percent decrease in insulin in obese Zucker rats after 2 weeks of treatment at a dose of 0 mg/kg/day; design: scale not given: the % may be the effect or the level left; method in brief: as §1
Rattus norvegicus [25] = experiment: Amount of triglycerides in obese Zucker rats after 2 weeks of treatment at a dose of 0 mg/kg/day; method in brief: as §4
Rattus norvegicus [26] = experiment: Percent decrease in non-HDL-cholesterol in obese Zucker rats after 2 weeks of treatment at a dose of 100 mg/kg/day; design: scale not given: the % may be the effect or the level left; method in brief: as §1
Rattus norvegicus [27] = experiment: Percent increase in glucose in obese Zucker rats after 2 weeks of treatment at a dose of 3 mg/kg/day; method in brief: as §1
Rattus norvegicus [28] = experiment: Percent decrease in nonesterified fatty acids in obese Zucker rats after 1 week of treatment at a dose of 3 mg/kg/day; design: scale not given: the % may be the effect or the level left; method in brief: as §1
Rattus norvegicus [29] = experiment: Percent decrease in triglycerides in obese Zucker rats after 2 weeks of treatment at a dose of 30 mg/kg/day; design: scale not given: the % may be the effect or the level left; method in brief: as §1
Rattus norvegicus [30] = experiment: Percent decrease in glucose in obese Zucker rats after 1 week of treatment at a dose of 100 mg/kg/day; design: scale not given: the % may be the effect or the level left; method in brief: as §1
Rattus norvegicus [31] = experiment: Percent increase in non-HDL-cholesterol in obese Zucker rats after 2 weeks of treatment at a dose of 10 mg/kg/day; method in brief: as §1
Rattus norvegicus [32] = experiment: Percent decrease in nonesterified fatty acids in obese Zucker rats after 2 weeks of treatment at a dose of 3 mg/kg/day; design: scale not given: the % may be the effect or the level left; method in brief: as §1
Rattus norvegicus [33] = experiment: Percent decrease in nonesterified fatty acids in obese Zucker rats after 2 weeks of treatment at a dose of 10 mg/kg/day; design: scale not given: the % may be the effect or the level left; method in brief: as §1

With CC(C)(CO)CCCCC(=O)CCCCC(C)(C)CO the Activity (Rattus norvegicus [1]) was -33%, the Activity (Rattus norvegicus [2]) was 18% and the Activity (Rattus norvegicus [3]) was 45%. For the same molecule, the Activity (Rattus norvegicus [4]) was 25 mg/dL, the Activity (Rattus norvegicus [5]) was -15% and the Activity (Rattus norvegicus [6]) was -18%. It also gave an Activity (Rattus norvegicus [7]) of -23%, an Activity (Rattus norvegicus [8]) of 25 mg/dL and an Activity (Rattus norvegicus [9]) of -10%. It also gave an Activity (Rattus norvegicus [10]) of -21%, an Activity (Rattus norvegicus [11]) of 27% and an Activity (Rattus norvegicus [12]) of 13%. It also gave an Activity (Rattus norvegicus [13]) of 22 mg/dL and an Activity (Rattus norvegicus [14]) of 33%.

CC(C)(CCCCC(=O)CCCCC(C)(C)C(=O)O)C(=O)O gave an Activity (Rattus norvegicus [15]) of 0.92 mg/dL, a Change (Rattus norvegicus [16]) of 78% and an Activity (Rattus norvegicus [17]) of 79%. The Activity (Rattus norvegicus [18]) was -42%, the Activity (Rattus norvegicus [19]) was -60% and the Activity (Rattus norvegicus [4]) was 27 mg/dL. For the same molecule, the Activity (Rattus norvegicus [20]) was 39 mg/dL, the Activity (Rattus norvegicus [8]) was 40 mg/dL and the Activity (Rattus norvegicus [21]) was 103 mg/dL. The Activity (Rattus norvegicus [10]) was -29%, the Activity (Rattus norvegicus [22]) was -27% and the Activity (Rattus norvegicus [23]) was 1.1 mg/dL. For the same molecule, the Activity (Rattus norvegicus [24]) was -31%, the Activity (Rattus norvegicus [25]) was 1140 mg/dL and the Activity (Rattus norvegicus [26]) was -29%. It also gave an Activity (Rattus norvegicus [13]) of 24 mg/dL.

CC(C)(CCCCCC(=O)CCCCCC(C)(C)C(=O)O)C(=O)O showed an Activity (Rattus norvegicus [2]) of 25%, an Activity (Rattus norvegicus [27]) of 8% and an Activity (Rattus norvegicus [28]) of -15%. For the same molecule, the Activity (Rattus norvegicus [5]) was -9%, the Activity (Rattus norvegicus [6]) was -17% and the Activity (Rattus norvegicus [7]) was -36%. It also gave an Activity (Rattus norvegicus [29]) of -52%, an Activity (Rattus norvegicus [30]) of -21% and an Activity (Rattus norvegicus [12]) of 58%. It also gave an Activity (Rattus norvegicus [31]) of 55%, an Activity (Rattus norvegicus [32]) of -23% and an Activity (Rattus norvegicus [26]) of -88%. It also gave an Activity (Rattus norvegicus [33]) of -21%.
